Experimental findings from ChEMBL document CHEMBL1833959, “Itraconazole side chain analogues: structure-activity relationship studies for inhibition of endothelial cell proliferation, vascular endothelial growth factor receptor 2 (VEGFR2) glycosylation, and hedgehog signaling” (2011) are described below.

The nature of assay [1]: Ratio of itraconazole IC50 to compound IC50 for antiproliferative activity against mouse Ptch+/- p53-/- medulloblastoma cells isolated from allografts in nude Harlan mouse after 96 hrs. It counts as functional, Medulloblastoma cell. Put shortly:
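Ptch−/+;p53−/− MB cells from nude-mouse allografts (ficoll-purified, three neurosphere passages, CD15 confirmed by flow cytometry) disaggregated and seeded in NBMedia with multiple analogue concentrations for 96 h. Cell number read by MTS-type CellTiter 96 AQueous absorbance; IC50 fitted from dose–response curves of mean corrected absorbance normalized to control, expressed relative to itraconazole.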

Assay [2] has as its system HUVEC. Kind of assay: Ratio of itraconazole IC50 to compound […] for antiangiogenic activity in human HUVEC cells assessed as inhibition of cell proliferation. It is filed as functional.
Assay [3] concerns the target Vascular endothelial growth factor receptor 2 (Homo sapiens) (UniProt P35968). Kind of assay: Inhibition of VEGFR2 glycosylation in human HUVEC cells at 2 uM after 24 hrs by Western blot analysis. It is filed as cell-based. Put shortly:
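Pooled HUVEC (passage ≤8, EGM-2) seeded 5 × 10^4 per well, recovered overnight, then given fresh media with analogue added from 200X DMSO stocks; 24 h exposure. Cells lysed in 2X SDS sample buffer (ice 10 min, boiled 10 min), 6% SDS-PAGE, PVDF blot probed with anti-VEGFR2 and HRP anti-rabbit IgG, ECL detection.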

A short description of assay [4]: Inhibition of hedgehog signaling pathway in mouse Ptch+/- p53-/- medulloblastoma cells assessed as inhibition of receptor-mediated Gli1 transcriptional activity at antiproliferative IC90 concentration after 24 hrs by RT-PCR analysis relative to control.
Assay [5] has as its system HUVEC. The assay is described as follows: Ratio of itraconazole IC50 to compound IC50 for antiangiogenic activity in human HUVEC cells assessed as inhibition of cell proliferation. It counts as functional.

Active and inactive are the calls of the source. The calls are words filed in the database; no cut-off is given here. Some results are limits rather than exact numbers.

Vascular endothelial growth factor receptor 2 (Homo sapiens), sequence (P35968 whole entry): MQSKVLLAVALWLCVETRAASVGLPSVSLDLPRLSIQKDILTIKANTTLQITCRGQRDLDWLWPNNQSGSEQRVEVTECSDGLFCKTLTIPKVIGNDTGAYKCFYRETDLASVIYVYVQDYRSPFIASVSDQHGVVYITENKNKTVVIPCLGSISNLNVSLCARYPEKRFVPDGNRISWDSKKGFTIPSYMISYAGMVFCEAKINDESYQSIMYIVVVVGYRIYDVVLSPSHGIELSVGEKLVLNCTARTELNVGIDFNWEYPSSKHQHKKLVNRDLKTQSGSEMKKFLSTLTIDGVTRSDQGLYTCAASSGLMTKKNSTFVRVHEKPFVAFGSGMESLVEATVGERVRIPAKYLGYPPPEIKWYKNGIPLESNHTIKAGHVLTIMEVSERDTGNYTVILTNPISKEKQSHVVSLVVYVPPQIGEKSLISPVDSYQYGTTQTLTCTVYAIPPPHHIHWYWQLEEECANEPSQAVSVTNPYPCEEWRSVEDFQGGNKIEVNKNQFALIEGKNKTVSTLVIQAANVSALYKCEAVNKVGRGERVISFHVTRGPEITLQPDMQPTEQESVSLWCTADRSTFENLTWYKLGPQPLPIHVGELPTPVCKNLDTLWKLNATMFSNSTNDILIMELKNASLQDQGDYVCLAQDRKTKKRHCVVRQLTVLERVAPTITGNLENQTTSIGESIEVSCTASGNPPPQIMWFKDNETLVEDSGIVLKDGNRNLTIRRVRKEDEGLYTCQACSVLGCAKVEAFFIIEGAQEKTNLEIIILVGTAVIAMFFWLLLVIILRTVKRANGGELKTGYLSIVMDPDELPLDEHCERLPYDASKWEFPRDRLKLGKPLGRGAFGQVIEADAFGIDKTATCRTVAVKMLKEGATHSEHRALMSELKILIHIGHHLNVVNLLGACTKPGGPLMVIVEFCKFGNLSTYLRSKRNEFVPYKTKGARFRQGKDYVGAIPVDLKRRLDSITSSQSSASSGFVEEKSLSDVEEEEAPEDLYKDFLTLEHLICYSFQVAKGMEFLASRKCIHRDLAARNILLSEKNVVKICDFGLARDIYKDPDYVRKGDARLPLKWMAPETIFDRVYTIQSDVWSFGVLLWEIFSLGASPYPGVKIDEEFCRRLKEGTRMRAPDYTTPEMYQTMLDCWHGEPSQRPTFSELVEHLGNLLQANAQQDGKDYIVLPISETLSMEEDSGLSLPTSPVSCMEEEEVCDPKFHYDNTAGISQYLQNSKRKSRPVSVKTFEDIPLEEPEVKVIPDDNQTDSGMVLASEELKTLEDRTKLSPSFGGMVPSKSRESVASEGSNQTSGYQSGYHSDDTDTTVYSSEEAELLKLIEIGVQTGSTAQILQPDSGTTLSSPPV

With `CCCCCCCCn1ncn(-c2ccc(N3CCN(c4ccc(OC[C@@H]5CO[C@@](Cn6cncn6)(c6ccc(Cl)cc6Cl)O5)cc4)CC3)cc2)c1=O`, the “Ratio IC50” value in assay [1] stood at 0.67. The Ratio in the assay on HUVEC [2] worked out at 2.24. Further, the inhibition result in assay [3] was “inactive”. In assay [4], the fold change (FC) was < 0.15.
Turning to `CC1(CCCCCCCn2ncn(-c3ccc(N4CCN(c5ccc(OC[C@@H]6CO[C@@](Cn7cncn7)(c7ccc(Cl)cc7Cl)O6)cc5)CC4)cc3)c2=O)N=N1`, the “Ratio IC50” value in assay [1] was 1.18. Besides, in the assay on HUVEC [2], the Ratio amounted to 1.1. In addition, the inhibition result in assay [3] was “inactive”. Besides, in assay [4], the fold change (FC) is > 0.45.
As for `O=c1n(-c2ccc(N3CCN(c4ccc(OC[C@@H]5CO[C@@](Cn6cncn6)(c6ccc(Cl)cc6Cl)O5)cc4)CC3)cc2)cnn1CCCCCCc1ccccc1`, the “Ratio IC50” value in assay [1] is 0.69. Also, the Ratio with HUVEC [2] is given as 1.45. The inhibition result in assay [3] is “inactive”. Also, the fold change (FC) in assay [4] is < 0.15.
With `CCC(C)n1ncn(-c2ccc(N3CCN(c4ccc(OCC5COC(Cn6cncn6)(c6ccc(Cl)cc6Cl)O5)cc4)CC3)cc2)c1=O` (stereo unspecified) [ITRACONAZOLE], the “Ratio IC50” value (in assay [1]; in the assay on HUVEC [5]) was 1 each time. Also, the inhibition entry in assay [3] was “Active”. In addition, the fold change (FC) in assay [4] is < 0.15.
